# Calls of active or inactive are those of the source. The calls are words filed in the database; no cut-off is given here.
# Tests used:
# A549 [1] = assay: Antiproliferative activity against human A549 cells assessed as inhibition of cell viability at 1 uM after 72 hrs by CCK-8 assay relative to control; type: functional; settings: A549, 72 h
# In short: (§1)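 Single-concentration viability screen using CCK-8. Cells were seeded at 3000/well and treated for 72 h. A450 read after 1-4 h with reagent. Percent inhibition calculated against untreated control and blank wells as (Ac−As)/(Ac−Ab)×100%.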
# [2] = target: T1, CDK4/Cyclin D3 (Homo sapiens) (UniProt P11802+P30281); assay: Inhibition of recombinant full-length human CDK4/cyclinD3 at 1 uM using Rb fragment as substrate measured after 40 mins in presence of [gamma33P]ATP by scintillation counting method relative to control; type: protein-complex assay
# In short: (§2)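 Percent inhibition of kinase activity at a single compound concentration, measured by the outsourced Eurofins KinaseProfiler panel. Values are the mean of two independent experiments.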
# NCI-H1299 [3] = assay: Antiproliferative activity against human H1299 cells assessed as inhibition of cell viability at 10 uM after 72 hrs by CCK-8 assay relative to control; type: functional; settings: NCI-H1299, 72 h; in short: as §1
# A549 [4] = assay: Antiproliferative activity against human A549 cells assessed as inhibition of cell viability at 10 uM after 72 hrs by CCK-8 assay relative to control; type: functional; settings: A549, 72 h; in short: as §1
# [5] = target: T2, CDK9/cyclin T1 (Homo sapiens) (UniProt O60563+P50750); assay: Inhibition of recombinant full-length human CDK9/cyclinT1 at 500 nM using KTFCGTPEYLAPEVRREPRILSEEEQEMFRDFDYIADWC peptide as substrate measured after 40 mins in presence of [gamma33P]ATP by scintillation counting method relative to control; type: protein-complex assay; in short: as §2
# [6] = target: T2, CDK9/cyclin T1 (Homo sapiens); assay: Inhibition of recombinant full-length human CDK9/cyclinT1 at 1 uM using KTFCGTPEYLAPEVRREPRILSEEEQEMFRDFDYIADWC peptide as substrate measured after 40 mins in presence of [gamma33P]ATP by scintillation counting method relative to control; type: protein-complex assay; in short: as §2
# [7] = target: T3, CDK6/cyclin D3 (Homo sapiens) (UniProt P30281+Q00534); assay: Inhibition of recombinant full-length human CDK6/cyclinD3 at 500 nM using histone H1 as substrate measured after 40 mins in presence of [gamma33P]ATP by scintillation counting method relative to control; type: protein-complex assay; in short: as §2
# [8] = target: T3, CDK6/cyclin D3 (Homo sapiens); assay: Inhibition of recombinant full-length human CDK6/cyclinD3 at 1 uM using histone H1 as substrate measured after 40 mins in presence of [gamma33P]ATP by scintillation counting method relative to control; type: protein-complex assay; in short: as §2
# NCI-H1299 [9] = assay: Antiproliferative activity against human H1299 cells assessed as inhibition of cell viability at 1 uM after 72 hrs by CCK-8 assay relative to control; type: functional; settings: NCI-H1299, 72 h; in short: as §1
# [10] = target: T1, CDK4/Cyclin D3 (Homo sapiens); assay: Inhibition of recombinant full-length human CDK4/cyclinD3 at 500 nM using Rb fragment as substrate measured after 40 mins in presence of [gamma33P]ATP by scintillation counting method relative to control; type: protein-complex assay; in short: as §2
# CDK9/cyclin T1 = CDK9/cyclin T1 (Homo sapiens, UniProt P50750); assay: Inhibition of recombinant full-length human CDK9/cyclinT1 using KTFCGTPEYLAPEVRREPRILSEEEQEMFRDFDYIADWC peptide as substrate measured after 40 mins in presence of [gamma33P]ATP by scintillation counting method; type: protein-complex assay
# In short: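 IC50 against CDK9/cyclin T1, determined by the outsourced Eurofins KinaseProfiler service. Values are the mean of two independent experiments.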
# Chain of CDK9/cyclin T1 (O60563 whole entry): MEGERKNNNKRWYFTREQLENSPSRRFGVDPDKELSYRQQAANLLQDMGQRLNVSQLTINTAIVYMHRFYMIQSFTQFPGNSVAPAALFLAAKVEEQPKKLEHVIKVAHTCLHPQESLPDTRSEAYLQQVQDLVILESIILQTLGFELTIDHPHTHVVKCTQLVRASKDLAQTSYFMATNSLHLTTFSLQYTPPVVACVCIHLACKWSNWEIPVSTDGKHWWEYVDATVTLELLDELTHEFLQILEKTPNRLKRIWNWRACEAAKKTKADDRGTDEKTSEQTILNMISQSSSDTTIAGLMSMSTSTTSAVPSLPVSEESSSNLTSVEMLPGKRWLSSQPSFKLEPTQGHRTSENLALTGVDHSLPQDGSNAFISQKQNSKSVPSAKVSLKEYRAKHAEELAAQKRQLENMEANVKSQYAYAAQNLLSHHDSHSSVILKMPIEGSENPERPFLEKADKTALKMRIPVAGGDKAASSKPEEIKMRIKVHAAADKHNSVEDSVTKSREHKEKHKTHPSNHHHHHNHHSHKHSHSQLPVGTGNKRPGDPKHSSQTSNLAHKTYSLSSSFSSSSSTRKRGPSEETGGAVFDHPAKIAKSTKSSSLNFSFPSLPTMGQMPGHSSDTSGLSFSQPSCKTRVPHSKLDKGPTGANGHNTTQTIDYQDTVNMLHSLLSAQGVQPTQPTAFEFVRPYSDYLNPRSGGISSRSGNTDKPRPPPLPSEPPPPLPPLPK
# Chain of CDK9/cyclin T1 (P50750 whole entry): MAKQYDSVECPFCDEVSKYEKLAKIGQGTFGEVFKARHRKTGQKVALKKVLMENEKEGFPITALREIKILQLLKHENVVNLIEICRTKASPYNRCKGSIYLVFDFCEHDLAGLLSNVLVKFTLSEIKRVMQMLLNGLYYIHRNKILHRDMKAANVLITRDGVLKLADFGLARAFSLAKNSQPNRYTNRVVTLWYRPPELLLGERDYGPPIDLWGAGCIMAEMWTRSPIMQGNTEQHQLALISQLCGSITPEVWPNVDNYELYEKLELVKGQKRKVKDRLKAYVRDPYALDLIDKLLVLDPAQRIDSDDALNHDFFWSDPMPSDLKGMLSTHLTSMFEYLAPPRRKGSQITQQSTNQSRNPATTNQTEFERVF
smiles,measurement,setting,value
CN(C)C(=O)c1cc2cnc(Nc3ccc(C(=O)NCCCN=C=S)cc3)nc2n1C1CCCC1,inhibition at 1 µM,A549 [1],32.9%
same,inhibition,[2],99%
same,inhibition at 10 µM,NCI-H1299 [3],91.2%
same,inhibition at 10 µM,A549 [4],102%
same,inhibition,[5],100%
same,inhibition,[6],98%
same,inhibition,[7],69%
same,inhibition,[8],94%
same,inhibition at 1 µM,NCI-H1299 [9],65.1%
same,inhibition,[10],98%
CN(C)C(=O)c1cc2cnc(Nc3ccc(C(=O)NCCCCCN=C=S)cc3)nc2n1C1CCCC1,inhibition at 1 µM,A549 [1],29.3%
same,inhibition,[2],97%
same,inhibition at 10 µM,NCI-H1299 [3],76.5%
same,inhibition at 10 µM,A549 [4],100%
same,inhibition,[5],97%
same,inhibition,[6],97%
same,inhibition,[7],79%
same,inhibition,[8],94%
same,inhibition at 1 µM,NCI-H1299 [9],50.3%
same,inhibition,[10],101%
CN(C)C(=O)c1cc2cnc(Nc3ccc(S(=O)(=O)NCCCCN=C=S)cc3)nc2n1C1CCCC1,inhibition at 1 µM,A549 [1],39.4%
same,inhibition,[2],90%
same,inhibition at 10 µM,NCI-H1299 [3],72.7%
same,inhibition at 10 µM,A549 [4],101%
same,inhibition,[5],99%
same,inhibition,[6],98%
same,inhibition,[7],64%
same,inhibition,[8],92%
same,inhibition at 1 µM,NCI-H1299 [9],29.9%
same,inhibition,[10],91%
CN(C)C(=O)c1cc2cnc(Nc3ccc(C(=O)NCCCCN=C=S)cn3)nc2n1C1CCCC1,inhibition,[2],95%
same,inhibition,[5],41%
same,inhibition,[6],85%
same,inhibition,[7],53%
same,inhibition,[8],88%
same,inhibition,[10],91%
CN(C)C(=O)c1cc2cnc(Nc3ccc(NC(=O)CCCCN=C=S)cc3)nc2n1C1CCCC1,inhibition at 1 µM,A549 [1],38.2%
same,inhibition,[2],97%
same,inhibition at 10 µM,NCI-H1299 [3],82.5%
same,inhibition at 10 µM,A549 [4],102%
same,inhibition,[5],99%
same,inhibition,[6],97%
same,inhibition,[7],71%
same,inhibition,[8],93%
same,inhibition at 1 µM,NCI-H1299 [9],58.6%
same,inhibition,[10],100%
CN(C)C(=O)c1cc2cnc(Nc3ccc(NC(=O)CCCCCCN=C=S)cc3)nc2n1C1CCCC1,inhibition at 1 µM,A549 [1],43.3%
same,inhibition,[2],97%
same,inhibition at 10 µM,NCI-H1299 [3],80.9%
same,inhibition at 10 µM,A549 [4],102%
same,inhibition,[5],98%
same,inhibition,[6],99%
same,inhibition,[7],65%
same,inhibition,[8],86%
same,inhibition at 1 µM,NCI-H1299 [9],50.9%
same,inhibition,[10],99%
CN(C)C(=O)c1cc2cnc(Nc3ccc(NC(=O)CCCCCCCN=C=S)c(F)c3)nc2n1C1CCCC1,inhibition,[2],86%
same,inhibition,[5],76%
same,inhibition,[6],87%
same,inhibition,[7],51%
same,inhibition,[8],69%
same,inhibition,[10],75%
CN(C)C(=O)c1cc2cnc(Nc3ccc(S(=O)(=O)NCCCN=C=S)cc3)nc2n1C1CCCC1,inhibition at 1 µM,A549 [1],58.9%
same,inhibition,[2],90%
same,inhibition at 10 µM,NCI-H1299 [3],72.8%
same,inhibition at 10 µM,A549 [4],102%
same,inhibition,[5],96%
same,inhibition,[6],97%
same,inhibition,[7],59%
same,inhibition,[8],89%
same,inhibition at 1 µM,NCI-H1299 [9],41.3%
same,inhibition,[10],85%
CN(C)C(=O)c1cc2cnc(Nc3ccc(C(=O)NCCCCCCN=C=S)cc3O)nc2n1C1CCCC1,inhibition,[2],45%
same,inhibition,[5],5%
same,inhibition,[6],81%
same,inhibition,[8],47%
CN(C)C(=O)c1cc2cnc(Nc3ccc(NC(=O)CCCN=C=S)cc3)nc2n1C1CCCC1,inhibition at 1 µM,A549 [1],56.1%
same,inhibition,[2],98%
same,inhibition at 10 µM,NCI-H1299 [3],78.8%
same,inhibition at 10 µM,A549 [4],102%
same,inhibition,[5],99%
same,inhibition,[6],98%
same,inhibition,[7],70%
same,inhibition,[8],93%
same,inhibition at 1 µM,NCI-H1299 [9],39.7%
same,inhibition,[10],99%
O=C(CCCCCCCN=C=S)Nc1ccc(Nc2ncc3nnn(C4CCCC4)c3n2)cc1,inhibition,[2],19%
same,inhibition,[5],34%
same,inhibition,[6],78%
same,inhibition,[8],42%
CN(C)C(=O)c1cc2cnc(Nc3ccc(NC(=O)CCCCCCCN=C=S)cc3C(F)(F)F)nc2n1C1CCCC1,inhibition,[2],63%
same,inhibition,[5],79%
same,inhibition,[6],72%
same,inhibition,[8],1%
CN(C)C(=O)c1cc2cnc(Nc3ccc(S(=O)(=O)NCCCCCN=C=S)cc3)nc2n1C1CCCC1,inhibition at 1 µM,A549 [1],56.6%
same,inhibition,[2],91%
same,inhibition at 10 µM,NCI-H1299 [3],83.4%
same,inhibition at 10 µM,A549 [4],102%
same,inhibition,[5],95%
same,inhibition,[6],98%
same,inhibition,[7],51%
same,inhibition,[8],89%
same,inhibition at 1 µM,NCI-H1299 [9],52.1%
same,inhibition,[10],85%
CN(C)C(=O)c1cc2cnc(Nc3ccc(C(=O)NCCCN=C=S)cn3)nc2n1C1CCCC1,inhibition,[2],95%
same,inhibition,[5],40%
same,inhibition,[6],84%
same,inhibition,[7],54%
same,inhibition,[8],89%
same,inhibition,[10],92%
CN(C)C(=O)c1cc2cnc(Nc3ccc(C(=O)NCCCCCCN=C=S)cn3)nc2n1C1CCCC1,inhibition,[2],95%
same,inhibition,[5],27%
same,inhibition,[6],73%
same,inhibition,[7],52%
same,inhibition,[8],82%
same,inhibition,[10],93%
CN(C)C(=O)c1cc2cnc(Nc3ccc(C(=O)NCCCCCN=C=S)cc3O)nc2n1C1CCCC1,inhibition at 1 µM,A549 [1],23.1%
same,inhibition,[2],59%
same,inhibition at 10 µM,NCI-H1299 [3],80.7%
same,inhibition at 10 µM,A549 [4],30.7%
same,inhibition,[5],91%
same,IC50,CDK9/cyclin T1,33 nM
same,inhibition,[6],92%
same,inhibition,[8],60%
same,inhibition at 1 µM,NCI-H1299 [9],22.6%
CN(C)C(=O)c1cc2cnc(Nc3ccc(CNC(=O)CCCCCCCN=C=S)cc3)nc2n1C1CCCC1,inhibition at 1 µM,A549 [1],17.8%
same,inhibition,[2],93%
same,inhibition at 10 µM,NCI-H1299 [3],91.7%
same,inhibition at 10 µM,A549 [4],98.9%
same,inhibition,[5],90%
same,inhibition,[6],95%
same,inhibition,[7],63%
same,inhibition,[8],81%
same,inhibition at 1 µM,NCI-H1299 [9],53.8%
same,inhibition,[10],89%
CN(C)C(=O)c1cc2cnc(Nc3ccc(N=C=S)cc3)nc2n1C1CCCC1,inhibition at 1 µM,A549 [1],44.4%
same,inhibition,[2],94%
same,inhibition at 10 µM,NCI-H1299 [3],83.7%
same,inhibition at 10 µM,A549 [4],97.9%
same,inhibition,[5],93%
same,inhibition,[6],96%
same,inhibition,[7],43%
same,inhibition,[8],72%
same,inhibition at 1 µM,NCI-H1299 [9],46.9%
same,inhibition,[10],89%
CN(C)C(=O)c1cc2cnc(Nc3ccc(C(=O)NCCCCCCCN=C=S)cc3O)nc2n1C1CCCC1,inhibition,[2],37%
same,inhibition,[5],7%
same,inhibition,[6],84%
same,inhibition,[8],42%
CN(C)C(=O)c1cc2cnc(Nc3ccccc3NC(=O)CCCCCCCN=C=S)nc2n1C1CCCC1,inhibition,[2],14%
same,inhibition,[6],11%
same,inhibition,[8],1%
CN(C)C(=O)c1cc2cnc(NNC(=O)CCCCCCCN=C=S)nc2n1C1CCCC1,inhibition,[2],14%
same,inhibition,[6],17%
same,inhibition,[8],inactive
CN(C)C(=O)c1cc2cnc(Nc3ccc(C(=O)NCCCCCCN=C=S)cc3)nc2n1C1CCCC1,inhibition at 1 µM,A549 [1],35.8%
same,inhibition,[2],98%
same,inhibition at 10 µM,NCI-H1299 [3],85%
same,inhibition at 10 µM,A549 [4],100%
same,inhibition,[5],67%
same,inhibition,[6],96%
same,inhibition,[7],63%
same,inhibition,[8],92%
same,inhibition at 1 µM,NCI-H1299 [9],49.4%
same,inhibition,[10],101%
CN(C)C(=O)c1cc2cnc(Nc3ccc(N4CCN(C(=O)CCCCCCCN=C=S)CC4)cn3)nc2n1C1CCCC1,inhibition,[2],98%
same,inhibition,[5],3%
same,inhibition,[6],58%
same,inhibition,[7],62%
same,inhibition,[8],93%
same,inhibition,[10],91%
CN(C)C(=O)c1cc2cnc(Nc3ccc(C(=O)NCCCCCN=C=S)cn3)nc2n1C1CCCC1,inhibition,[2],94%
same,inhibition,[5],37%
same,inhibition,[6],87%
same,inhibition,[7],55%
same,inhibition,[8],87%
same,inhibition,[10],94%
CN(C)C(=O)c1cc2cnc(Nc3ccc(C(=O)NCCCCN=C=S)cc3)nc2n1C1CCCC1,inhibition at 1 µM,A549 [1],30.2%
same,inhibition,[2],98%
same,inhibition at 10 µM,NCI-H1299 [3],74.2%
same,inhibition at 10 µM,A549 [4],102%
same,inhibition,[5],98%
same,inhibition,[6],99%
same,inhibition,[7],79%
same,inhibition,[8],93%
same,inhibition at 1 µM,NCI-H1299 [9],55.2%
same,inhibition,[10],99%
CN(C)C(=O)c1cc2cnc(Nc3ccc(NC(=O)CCCCCN=C=S)cc3)nc2n1C1CCCC1,inhibition at 1 µM,A549 [1],56.1%
same,inhibition,[2],96%
same,inhibition at 10 µM,NCI-H1299 [3],85%
same,inhibition at 10 µM,A549 [4],100%
same,inhibition,[5],99%
same,inhibition,[6],97%
same,inhibition,[7],64%
same,inhibition,[8],90%
same,inhibition at 1 µM,NCI-H1299 [9],34.3%
same,inhibition,[10],99%
CN(C)C(=O)c1cc2cnc(Nc3ccc(C(=O)NCCCCCCCN=C=S)cn3)nc2n1C1CCCC1,inhibition,[2],84%
same,inhibition,[5],18%
same,inhibition,[6],73%
same,inhibition,[7],46%
same,inhibition,[8],64%
same,inhibition,[10],91%

# Source: ChEMBL document CHEMBL4376814, “Novel cyclin-dependent kinase 9 (CDK9) inhibitor with suppression of cancer stemness activity against non-small-cell lung cancer” (Eur J Med Chem, 2019)
